# Source: ChEMBL document CHEMBL4513216, “Probing the Open Global Health Chemical Diversity Library for Multistage-Active Starting Points for Next-Generation Antimalarials” (ACS Infect Dis, 2020)
# Assay: Toxicity liver stage against HepG2, at 10uM
# Format: cell-based
# Design: test concentration 10 uM, cell line HepG2-A16-CD81EGFP
# Conditions: human, HepG2-A16-CD81EGFP cells; read-out: INHIBITION
# Method in brief: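 Uninfected HepG2-A16-CD81EGFP cells, 3 × 10^3 per well, 1536-well, plated on prespotted compound at 10 μM final, parasite-free screening media added to match infected plates; puromycin 10 μM positive, DMSO 0.5% negative; run in parallel with 48 h PbLuc assay at 37 °C, 5% CO2; viability by CellTiter-Glo luminescence, normalized to controls.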
row,Compound,cytotoxicity at 10 µM [%]
1,CS(=O)(=O)C1=C(O)C(=O)N(c2ccccc2)C1c1ccccc1 (configuration not stated),-1.06
2,COc1cccc(NC(=O)C2CC(=O)n3cnnc3S2)c1 (configuration not stated),2.27
3,CN1C(=O)[C@H](OC(N)=O)[C@@H](C(=O)Nc2ccccc2)C12CCNCC2,2.73
4,COc1cccc2c1ccn2CCNC(C)=O,1.89
5,COc1ccc2c(c1)c(C(=O)Nc1n[nH]c(C(C)C)n1)cn2C(C)C,-26.8
6,Cn1c(C(F)(F)F)nn(CCNC(=O)Nc2ccccc2Cl)c1=O,13.4
7,Cc1ncn(CCNC(=O)Nc2ccc(F)c(Cl)c2)c(=O)c1C,-2.93
8,Cc1nsc(C(=O)NCCc2ccc(Cl)cc2)n1,2.09
9,O=C(Cc1ccsc1)N1CCC2(CCCN(CC3CCOCC3)C2)C1 (configuration not stated),-135
10,CCOCC1CN(C(=O)c2ccoc2)Cc2nn(C)cc21 (configuration not stated),0.254
11,COCC(=O)N1CCC2(CCN(c3cnn(C)c3)C2=O)C1 (configuration not stated),0.486
12,CCN1CC2(CC1=O)CN(C(=O)c1ccoc1)CCN(C(=O)N(C)C)C2 (configuration not stated),4.26
13,O=C(c1ccccc1)N1CC(C(=O)N2CCOCC2)C2(CCOCC2)C1 (configuration not stated),3.07
14,Cn1ncc2c1C(COCC1CC1)CN(C(=O)Cc1ccsc1)C2 (configuration not stated),10.1
15,CC(C)CCNC(=O)C1CCN(c2ccc3nnc(C(C)C)n3n2)CC1,1.68
16,COc1cccc2c3c(c(=O)[nH]c12)CCO3,5.57
17,CN(C)C(=O)c1nc2c(s1)CCN(C(=O)c1ccc(Cl)cc1)CC2,-14.2
18,CC(C)(C)NC(=O)c1ccn(COc2c(Cl)cccc2Cl)n1,3.02
19,Fc1ccccc1NCc1nc2n(n1)CCCCC2,2.02
20,COc1cc(C(F)(F)F)sc1C(=O)O,-3.29
21,CCn1nc(CNC(C)(C)CO)c(-c2ccccc2)n1,8.96
22,Cc1nc(N2CCOCC2)ncc1-c1cc(O)nc(N2CCCCC2)n1,6.2
23,O=C(O)c1ccccc1-n1cc(CN2CCOC(c3cc[nH]n3)C2)cn1 (configuration not stated),3.33

row,Compound,cytotoxicity at 10 µM [%]
1,Cc1cnc2[nH]c(C(F)(F)F)c(CN3CCSCC3)c2c1,13.3
2,Cc1cc(C)nc(C2CCCN2C(=O)c2cnccn2)n1 (configuration not stated),3.74
3,CNc1nccnc1C1CN(Cc2ccc3[nH]ccc3c2)CCO1 (configuration not stated),-2.52
4,CCc1nccn1-c1cccc(C2CCN(C(=O)COC)CC2)n1,-14.9
5,CS(=O)(=O)N1CCCC1Cn1cccn1 (configuration not stated),-10.2
6,O=C(O)c1ccccc1CN1CCOC(CCc2ccncn2)C1 (configuration not stated),-20.6
7,COCCCNC(=O)c1ccccc1-n1cc(CN(C)C)cn1,-22.4
8,Cc1noc(CNC(=O)c2ccccc2-n2cc(CN)cn2)n1,-19.6
9,Cc1nn(C)cc1CN1CCC(C2Nc3ccccc3S(=O)(=O)N2)CC1 (configuration not stated),-2.19
10,CN(C)CCOc1ccccc1N1CCN(C(=O)C(C)(C)C#N)CC1,11.4
11,Cn1ccnc1C(O)(CCNCc1ccco1)C(F)(F)F (configuration not stated),1.66
12,CSCC(C)C(=O)NCc1c(C)nc2cc(=O)[nH]n2c1C (configuration not stated),-16.3
13,CNS(=O)(=O)CC1CCCN1c1ccc(Br)cn1 (configuration not stated),3.1
14,CCN(C)Cc1cccc(CNC(=O)CSCc2ccccn2)c1,1.61
15,CCN(CC)C(CNC(=O)c1cccnc1-n1cncn1)c1ccsc1 (configuration not stated),-146
16,NS(=O)(=O)CCNC(=O)c1ccc(OCc2ccccc2)nc1,6.85
17,Cc1noc(C)c1CN(C)CC1CC(C2CCCCC2)=NO1 (configuration not stated),3.72
18,CCNC(=O)C1CCCN(c2ccc3ccc(F)cc3n2)C1 (configuration not stated),-1.69
19,O=C(Cc1ccon1)N1CCN(c2ccncc2Cl)CC1,-2.47
20,CC(Cc1cccc(F)c1)C(=O)NS(=O)(=O)c1ccc(F)cc1 (configuration not stated),5.58
21,CN1N=C(C(=O)N2CCCN(c3ncccc3C#N)CC2)CCC1=O,-1.8
22,O=C(N1CCSCC1)C1(O)Cc2ccccc2C1,6.35
23,CN(Cc1cnn(C)c1)S(=O)(=O)N1CCCCC1,-3.38

row,Compound,cytotoxicity at 10 µM [%]
1,Cc1cc(C)n(CC2CCCCN2CC(=O)Nc2c(C)n[nH]c2C)n1 (configuration not stated),-1.92
2,CC(CO)CSc1ncnc2[nH]ncc12 (configuration not stated),-12.3
3,NC(=O)CSc1ccccc1NC(=O)C1CCCCC1,-127
4,N#CCCCOc1cccnc1NC(=O)CC1CCCCC1,21.9
5,CNC(=O)N1CCCCC1c1nnc2n1CCCC2 (configuration not stated),-6.1
6,CN(C(=O)COCc1ccccc1)C1CCN(CC2CCOC2)CC1 (configuration not stated),-3.7
7,CN1CCCC(N2CCN(c3nc4ccccn4c3C#N)CC2)C1 (configuration not stated),1.52
8,COc1ccc(OC)c(-n2nnnc2SCC2CCCCO2)c1 (configuration not stated),11.7
9,O=C(NC1CCCN(c2ccccc2Cl)C1)c1c[nH]nn1 (configuration not stated),-1.58
10,CS(=O)(=O)NC1CCCN(C(=O)Nc2ccccc2Cn2cccn2)C1 (configuration not stated),3.81
11,CCNc1nc(C)c(C(=O)N(C)Cc2nc(CC)no2)s1,-6.02
12,CCn1cc(S(=O)(=O)N2CCCC2c2ccc(C)o2)cn1 (configuration not stated),20.9
13,Cc1ccc(C2CSCCN2C(=O)c2cccs2)o1 (configuration not stated),3.82
14,Cc1cc(F)ccc1S(=O)(=O)N1CCN(C)c2ccncc21,8.29
15,N#Cc1ccc(-c2nnc(CSCCN3CCOCC3)o2)cc1,-5.08
16,Cc1nn(C)c(C)c1C1CCCN1C(=O)Cc1cn2ccsc2n1 (configuration not stated),-45.2
17,CN(C)CCN(Cc1ccco1)C(=O)Cc1cn2ccsc2n1,5.92
18,O=C(CN1CCSCC1c1ccccc1)N1CCOCC1 (configuration not stated),-5.88
19,c1coc(CN2C[C@H](OCC3CCOCC3)[C@H]3COC[C@H]32)c1,0.127
20,CS(=O)(=O)N[C@@H]1CCO[C@]2(CCN(C(=O)C3=CCCC3)C2)C1,0.693
21,CSCc1noc(C2CCC(=O)N(CCc3ccccc3)C2)n1 (configuration not stated),-6.72
22,Cc1ccc(NC2(C(=O)NC(C)c3ncn[nH]3)CCCC2)cc1 (configuration not stated),0.317
23,COc1ccc(F)c(-c2ncccc2NC(=O)C(C)C)c1,5.69

row,Compound,cytotoxicity at 10 µM [%]
1,CNC(=O)[C@@H]1C[C@@H](NC(=O)c2ccc(OC)o2)CN1Cc1sccc1C,2.29
2,CC(C)c1nc(N2CCC(N3CCSCC3)CC2)c2cnn(C)c2n1,-136
3,O=C(NCCCn1ccnn1)C1CCCN(C2CCCC2)C1 (configuration not stated),-6.03
4,COc1ccc(F)c(F)c1CN1CC(=O)N(c2ccccc2C)CC1C (configuration not stated),-0.121
5,NCCc1n[nH]c(=O)n1-c1cccc(Cl)c1Cl,-2.38
6,Cc1ncc(C(=O)N2CCC(N3CCc4ccccc4C3)CC2)c(O)n1,-0.745
7,Cc1c(-c2nc3cc(S(=O)(=O)N4CCCC4)ccc3n2C)cnn1C,2.2
8,CCOc1ccccc1C(C(=O)O)N(C)Cc1nc(C)c[nH]1 (configuration not stated),-5.18
9,Cc1nccn1CCCC(=O)N1CCN(c2cccnc2)CC1,-4.98
10,COCCNS(=O)(=O)c1cccc2c1CN(C(=O)c1ccccc1)CC2,5.54
11,COCCC1(CO)CCCN(Cc2ccc(F)c(C)c2)C1 (configuration not stated),-1.31
12,Cc1cccc(CN2C[C@H]3OC(=O)N(CCCN4CCOCC4)[C@H]3C2)n1,-6.85
13,CN1CCCC(c2n[nH]c3ncccc23)C1 (configuration not stated),-3.35
14,CCc1nnc2n1CCN(C(=O)c1cc3c(F)cccc3[nH]1)C2,6.41
15,CCn1cnnc1C1CCN(C(=O)c2ccccc2F)CC1,-5.13
16,Cc1nccn1-c1cc(CNC(=O)C2CCCO2)ccn1 (configuration not stated),-7.81
17,CCCc1n[nH]c(C2CN(C(=O)c3n[nH]c4ccccc34)CCO2)n1 (configuration not stated),-1.39
18,COc1c(CNCCC(=O)NC2CCCC2)c(C(C)C)nn1C,-4.41
19,Cc1nc(C)n(C2CCCN(C(=O)c3ccc4nccn4c3)C2)n1 (configuration not stated),-12
20,CCOc1ccc(CN(CC)C(=O)c2ccc(C)[nH]c2=O)cc1OC,-6.83
21,Cc1cc(C)n(CC2CCCN2C(=O)c2c[nH]c(=O)c(Cl)c2)n1 (configuration not stated),1.53
22,Cc1cc(NC(=O)CNC2CCCN(c3cccnn3)C2)on1 (configuration not stated),5.98
23,Cc1ccc(N2CCCC(NCC(=O)Nc3cc(C)nn3C)C2)nn1 (configuration not stated),-1.18

row,Compound,cytotoxicity at 10 µM [%]
1,O=C(c1cnc(-c2ncccn2)s1)N1CCCC(n2cccn2)C1 (configuration not stated),-2.85
2,COc1ccc(NC(=O)CCc2c(C)nc3cc(O)nn3c2C)cn1,-9.21
3,Cc1ccc(NC2CCN(C(=O)c3c(C)noc3C)CC2)nn1,-4.35
4,Cc1ccc(C(=O)N2CCCS2(=O)=O)cc1Cl,2.29
5,O=C(CCNc1ncccn1)N1CCCC(n2ccnc2)C1 (configuration not stated),0.289
6,Cc1cc(C)n(C2CN(CC(=O)NC3CCOCC3)C2)n1,-3.92
7,CCOCCC(=O)N1CCCN(Cc2csc(CC)n2)CC1,3.9
8,c1ccc(CN2CCc3ncnc(C4CC4)c3CC2)nc1,-138
9,c1cc(CNCC2OCCc3cn(CC4CC4)nc32)cs1 (configuration not stated),2.61
10,O=C(NC1COC2(CCN(Cc3cccs3)CC2)C1)c1ccccn1 (configuration not stated),-2.19
11,CCOc1cc(CN(C)CC(=O)O)ccc1OC(F)F,7.99
12,CNC(=O)c1cc2c(nc1NCC(C)C)CCN(CCOC)CC2,-147
13,COc1nn(C)c2c1CCCN(C(=O)c1ccc3c(c1)OCO3)C2,13.1
14,CCN1CC2(CC1=O)CN(Cc1cnn(C)c1)CCN(C(=O)N(C)C)C2 (configuration not stated),-1.9
15,CCN1CC2(CC1=O)CN(Cc1ccsc1)CCN(C(=O)C(C)C)C2 (configuration not stated),5.08
16,Cc1c(C2CCCN(C(=O)c3ccncc3)C2)n2c(nc1=O)CCC2 (configuration not stated),-21.8
17,Cc1cccc(CN2C[C@@H]3COC[C@]3(CNC(=O)N3CCCC3)C2)n1,1.05
18,O=C(c1ccc[nH]1)N1C[C@@H]2CC[C@H]1CN(C1Cc3ccccc3C1)C2,-1.85
19,CCCS(=O)(=O)N1C[C@@H]2C[C@H](C(=O)N3CCN(C)CC3)[C@H](C1)O2,1.47
20,Cn1cnc(S(=O)(=O)N2C[C@H]3CC[C@@H](C2)N(Cc2ccccn2)C3)c1,7.27
